L929 necroptosis: inhibitors of zVAD-triggered necroptosis, primary screen, L929 cells. L929 zVAD necroptosis rescue, ATP luminescence, 24 h; with zVAD 60 µM. viability rescue, % at 10 µM. 220,000 tested, 0.38% active;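 active = activation, scaled between plate controls, above about 75%, limit read from the data; inactive = activation under that limit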;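 also: 0% = zVAD with DMSO and 100% = DMSO alone without zVAD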
p97 ATPase inh: inhibitors of human p97 ATPase, primary screen, biochemical | recombinant p97 ATPase, Kinase-Glo ATP luminescence, 3 h | Transitional endoplasmic reticulum ATPase (Homo sapiens), P55072 | inhibition, % at 8 µM | 220,000 tested, 0.42% active; in the data active = inhibition above about 15%;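 also: 0% = DMSO vehicle and 100% = wells lacking enzyme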
M18AAP inhibitor: PfM18AAP inhibitors, malaria aminopeptidase, primary screen, biochemical, QFRET, recombinant enzyme. inhibition, % at 7.35 µM. M18 aspartyl aminopeptidase (Plasmodium falciparum 3D7). 290,000 tested, 1.2% active. H-Glu-NHMec fluorogenic cleavage;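 active = inhibition above the campaign mean inhibition over all tested compounds plus 3 SD, cut at about 28% in these data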;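 also: 0% = plate median of test compound wells and 100% = 2 mM ZnCl2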
RBBP9 inhibitor: human RBBP9 inhibitors, primary screen, biochemical, fluorescence polarization, FP-Rh probe, HTS; inhibition, % at 7.94 µM; Serine hydrolase RBBP9 (Homo sapiens), O75884; recombinant RBBP9; 220,000 tested, 0.2% active;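 active = inhibition above the campaign mean of all tested compounds plus 3 SD, cut at about 14% in these data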;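 also: plate controls were DMSO wells with RBBP9 for no effect and wells lacking RBBP9 protein for full effect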
Target sequence (O75884 whole entry, looked up): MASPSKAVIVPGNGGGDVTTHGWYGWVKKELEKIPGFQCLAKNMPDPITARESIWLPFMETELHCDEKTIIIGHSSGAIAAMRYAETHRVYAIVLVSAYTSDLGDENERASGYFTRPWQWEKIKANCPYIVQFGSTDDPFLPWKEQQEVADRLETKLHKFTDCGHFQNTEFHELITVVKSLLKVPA
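Test system: recombinant human RBBP9. Quantity: 2.5 µM RBBP9 dispensing solution, before mixing. Detection: FP readout at 525/598 nm. Reagent: Serine-hydrolase probe FP-Rh, 375 nM pre-mixing. Measure: % inhibition. Control set: DMSO-treated enzyme wells and wells lacking RBBP9. Buffer or medium: Tris-NaCl-Pluronic buffer, pH 8.0. Times: preincubation 30 min plus labeling 45 min at 25 °C.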
TNF necrop inh: inhibitors of TNF-alpha triggered necroptosis, primary screen, cell-based, Jurkat FADD-/-, single concentration. Jurkat FADD-/- TNF necroptosis rescue, ATP luminescence, 24 h; 0 = TNF only, 100 = no-TNF cells. activation (protection from cell death), % at 10 µM. 220,000 tested, 0.068% active;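 active = activation, meaning protection from cell death, of at least 50% relative to plate controls; inactive = activation below 50%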;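 also: necroptosis triggered by 40 ng/mL TNF-alpha added together with compound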
Wee1 degr inh: Wee1 degradation inhibitors, primary screen, cell-based, HeLa, Wee1K328M-luciferase, luminescence. Wee1-like protein kinase (Homo sapiens), P30291. HeLa Luc-Wee1K328M stability; 100% = proteasome inhibitor MG132 effect. reporter increase, % at 5 µM. 220,000 tested, 1.2% active;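 active = activation above the mean of all tested compounds plus 3 SD, set per screening run, cut at about 8.8% in these data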;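 also: cells exposed to compound for 20 h before luminescence read; 0% = DMSO alone and 100% = MG132 at 30 µM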
* marks the source's active call; other numbers are inactive results. In the library only some 2.7% were active in any assay of this set; here they are far more common.

How did O=C(Cc1ccc(-c2ccccc2)cc1)OCC(=O)N1CCCC1=O do in these assays?
L929 necroptosis: -0.4; p97 ATPase inh: -4.3; M18AAP inhibitor: -14.1; RBBP9 inhibitor: -5.6; TNF necrop inh: 0.5; Wee1 degr inh: -2.9

Results for C#CCn1c(O)c(N=NC(=O)CNC(=O)c2cccnc2)c2ccccc21 ?
M18AAP inhibitor: -1.6

What do the screens show for `Cc1sc(NC(=O)c2ccccc2)c(C(=O)c2ccccc2)c1C`?
L929 necroptosis: 0.5; p97 ATPase inh: -1.0; M18AAP inhibitor: 31.6*; RBBP9 inhibitor: -5.2; TNF necrop inh: 3.3; Wee1 degr inh: 1.4

How did CCn1c([N+](=O)[O-])nc2c1c(=O)[nH]c(=O)n2C do in these assays?
L929 necroptosis: -1.9; p97 ATPase inh: 4.0; M18AAP inhibitor: -16.2; RBBP9 inhibitor: -4.0; TNF necrop inh: 50.7*; Wee1 degr inh: -1.1

Results for CNC(=S)/N=C(\Nc1ccc(C)cc1)c1ccccc1 ?
L929 necroptosis: 0.4; p97 ATPase inh: 5.2; M18AAP inhibitor: 30.3*; RBBP9 inhibitor: -4.0; TNF necrop inh: -2.6; Wee1 degr inh: -1.6

How did O=C(NNC(=O)C1CC2CCC1C2)c1sc2ccccc2c1Cl (centres undefined) do in these assays?
L929 necroptosis: 2.6; p97 ATPase inh: 2.6; M18AAP inhibitor: -2.4; RBBP9 inhibitor: 1.6; TNF necrop inh: 3.0; Wee1 degr inh: 0.9

Results for CC(C)OCCCNC(=O)NC(=O)c1ccc(Cl)cc1 ?
L929 necroptosis: 2.2; p97 ATPase inh: 5.5; M18AAP inhibitor: 0.1; RBBP9 inhibitor: -3.9; TNF necrop inh: 1.6; Wee1 degr inh: -3.5

Results for Cc1cc(C(=O)CSc2cccc[n+]2[O-])c(C)n1-c1ccc(Br)cc1 ?
L929 necroptosis: -0.5; p97 ATPase inh: 2.7; M18AAP inhibitor: 6.4; RBBP9 inhibitor: 5.1; TNF necrop inh: -3.3; Wee1 degr inh: 9.6*

How did Cc1ccc(/C(O)=C2/C(=O)C(=O)N(c3ccccn3)C2c2cccc([N+](=O)[O-])c2)cc1 (centres undefined) do in these assays?
M18AAP inhibitor: 6.5

How did O=C(Nc1ccc(F)cc1)c1ccc2c(=O)n(CC3CCCO3)c(=S)[nH]c2c1 (centres undefined) do in these assays?
M18AAP inhibitor: 5.6

What do the screens show for `CCCCn1c(NC(=O)c2ccccc2)c(C#N)c2nc3ccccc3nc21`?
L929 necroptosis: 0.0; p97 ATPase inh: 39.8*; M18AAP inhibitor: 18.8; RBBP9 inhibitor: -5.8; TNF necrop inh: -4.6; Wee1 degr inh: 1.9

Results for COC(=O)c1cc(N=CC2=C(O)CC(C)(C)CC2=O)cc(C(=O)OC)c1 ?
L929 necroptosis: 0.0; p97 ATPase inh: -3.9; M18AAP inhibitor: 29.6*; RBBP9 inhibitor: -2.7; TNF necrop inh: -3.1; Wee1 degr inh: -1.7

What do the screens show for `O=C(O)c1ccc(/C=N/Nc2nc3ccccc3[nH]2)cc1`?
L929 necroptosis: -0.1; p97 ATPase inh: 1.7; M18AAP inhibitor: 14.3; RBBP9 inhibitor: 9.2; TNF necrop inh: -2.2; Wee1 degr inh: 0.1

What do the screens show for `CN(C)C(CNC(=S)Nc1ccc(F)cc1)c1cccnc1` (centres undefined)?
L929 necroptosis: -0.1; p97 ATPase inh: -1.4; M18AAP inhibitor: 4.7; RBBP9 inhibitor: -4.1; TNF necrop inh: 0.2; Wee1 degr inh: 10.2*

What do the screens show for `CCCCN(CC(=O)NCCOC)C(=O)Cn1nnc2ccccc21`?
L929 necroptosis: -0.5; p97 ATPase inh: 2.7; M18AAP inhibitor: 2.8; RBBP9 inhibitor: -1.8; TNF necrop inh: 0.7; Wee1 degr inh: -1.9

Results for CCOc1ccc(C(C)=O)cc1NC(=O)/C=C\C(=O)O ?
L929 necroptosis: 0.7; p97 ATPase inh: 2.4; M18AAP inhibitor: -5.3; RBBP9 inhibitor: 3.5; TNF necrop inh: 0.2; Wee1 degr inh: -1.7

What do the screens show for `COC(=O)COc1cccc(-n2cnnn2)c1`?
L929 necroptosis: -0.1; p97 ATPase inh: -4.3; M18AAP inhibitor: -5.8; RBBP9 inhibitor: -4.3; TNF necrop inh: -0.8; Wee1 degr inh: 0.1

What do the screens show for `CN1C(=O)C(=C2CCCCCC2)SC1=S`?
L929 necroptosis: 1.8; p97 ATPase inh: -1.4; M18AAP inhibitor: 8.0; RBBP9 inhibitor: 2.7; TNF necrop inh: 1.6; Wee1 degr inh: -1.2

High-throughput results: PubChem BioAssay, several laboratories
